As a reminder, the EC50 is the concentration that produces a half-maximal response. What is called solubility is the dissolved amount per volume that the medium holds. A higher solubility goes with a readily soluble substance. As usually defined, the pKa is the negative logarithm of the acid dissociation constant. Low values mean a stronger acid or weaker base, high ones a weaker acid or stronger base.

This is an account of results in ChEMBL document CHEMBL1833887, “Synthesis and evaluation of 7-substituted 4-aminoquinoline analogues for antimalarial activity” (J Med Chem, 2011).

Data set [1] has as its system Plasmodium falciparum. Put plainly: Antimalarial activity against chloroquine-resistant Plasmodium falciparum K1 infected in human erythrocytes assessed as reduction in parasitemia after 72 hrs by spectrophotometry. The format is functional, organism-based. Particulars: K1, 72 h.
A short description of data set [2]: Solubility of the compound at pH 7.4 after 18 hrs by UV spectroscopic analysis. The format is physicochemical. As to conditions: buffer. An outline of the steps:
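Kinetic solubility. A 10 mM stock is diluted 1:100 into PBS pH 7.4 and incubated 18 h at room temperature, then filtered; the filtrate is mixed 1:1 with 1-propanol. UV spectrum (250–500 nm) compared by AUC with a 1-propanol/PBS reference. Single experiment in triplicate.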

Data set [3] can be described thus: Permeability of the compound at pH 7.4 after 30 mins by PAMPA. As to conditions: read-out: permeability. The format is ADME. An outline of the steps: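 PAMPA at pH 7.4. A 10 mM DMSO stock is diluted into system solution buffer; its UV spectrum serves as reference. Membrane painted with GIT lipid, acceptor chamber holds acceptor solution buffer. Sandwich stirred for 30 min, aqueous boundary layer set to 40. Donor and acceptor UV spectra read at 250–500 nm. Permeability coefficient from the AUCs of reference, donor and acceptor. Single experiment in triplicate.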

Data set [4] in a line: Ratio of EC50 for human HepG2 cells to EC50 for Plasmodium falciparum K1 infected in human erythrocytes.
Data set [5] can be described thus: Ratio of EC50 for human HepG2 cells to EC50 for Plasmodium falciparum 3D7 infected in human erythrocytes.
Data set [6] relates to Plasmodium falciparum. Put plainly: Antimalarial activity against chloroquine-sensitive Plasmodium falciparum 3D7 infected in human erythrocytes assessed as reduction in parasitemia after 72 hrs by spectrophotometry. It counts as functional, organism-based. As to conditions: 3D7, 72 h.
The test system of data set [7] is HepG2. Put plainly: Cytotoxicity against human HepG2 cells assessed as intracellular ATP level after 72 hrs by Celltiter-Glo luminescent assay. It counts as cell-based. As to conditions: HepG2, 72 h.
Data set [8] relates to Plasmodium falciparum. Description: Ratio of EC50 for chloroquine-resistant Plasmodium falciparum K1 infected in human erythrocytes to EC50 for chloroquine-sensitive Plasmodium falciparum 3D7 infected in human erythrocytes. It counts as functional.
The nature of data set [9]: Dissociation constant, pKa of the compound. The format is physicochemical.

The structures appear in SMILES notation. In brackets after ≈: the same amount, converted by molar mass.

Consider `c1ccc(Cc2ccc3c(NCCCNCc4ccc5c(c4)OCO5)ccnc3c2)cc1`, for which the EC50 in data set [1] is 1240 nM; in [6], 720 nM; in data set [7] it was 6280 nM. The same compound gave a solubility at 18 h in data set [2] of 4.2 µM (≈ 1.79 µg/mL). In [3], the Papp at 0.5 h is 23 ×10⁻⁶ cm/s. Besides, the “Ratio EC50” value in [4] turned out to be 5.1; in [5], 8.7; in data set [8], 1.7. Further, the pKa in data set [9] is 9.47.

In the case of `CC(C)Cc1ccc2c(NCCCNCc3ccco3)ccnc2c1`, the EC50 was determined as 4500 nM in data set [1], 581 nM in data set [6] and 16000 nM in data set [7]. The solubility at 18 h in data set [2] turned out to be 4.2 µM (≈ 1.42 µg/mL). The Papp at 0.5 h in data set [3] was 23 ×10⁻⁶ cm/s. The results for the “Ratio EC50” value in data set [4], in data set [5] and in data set [8] were 3.6, 27.5 and 7.7, respectively. The compound also registered a pKa in [9] of 9.47.

In the case of `COc1ccc(F)cc1CNCCCNc1ccnc2cc(-c3ccc(C(F)(F)F)cc3)ccc12`, the figures for the EC50 in [1], in [6] and in data set [7] were 89 nM, 54 nM and 5190 nM, respectively. Moreover, the solubility at 18 h in data set [2] came out at 32 µM (≈ 15.5 µg/mL). Besides, the Papp at 0.5 h in [3] turned out to be 237 ×10⁻⁶ cm/s. Moreover, the “Ratio EC50” value in data set [4] is reported as 58.4; in data set [5] it was 96.8; in data set [8], 1.7. This compound showed a pKa in data set [9] of 9.47.

With `COc1ccc(-c2ccc3c(NCCCNCc4cc(F)ccc4OC)ccnc3c2)cc1`, the EC50 in data set [1] was 29 nM; in [6], 96 nM; in data set [7], 5960 nM. Further, the solubility at 18 h in data set [2] was 32 µM (≈ 14.3 µg/mL). Besides, the Papp at 0.5 h in data set [3] was found to be 237 ×10⁻⁶ cm/s. Besides, the entries for the “Ratio EC50” value in [4], in data set [5] and in data set [8] were 205.5, 62.1 and 0.3, respectively. The pKa in [9] turned out to be 9.47.

As to `c1coc(CNCCCNc2ccnc3cc(CC4CCCCC4)ccc23)c1`, the EC50 in [1] was 621 nM; in data set [6], 55 nM; in [7] it was 1700 nM. The solubility at 18 h in [2] turned out to be 4.2 µM (≈ 1.59 µg/mL). For the same compound, in [3], the Papp at 0.5 h came to 23 ×10⁻⁶ cm/s. The “Ratio EC50” value worked out at 2.7 in [4], 30.7 in [5] and 11.2 in [8]. In addition, the pKa in data set [9] was found to be 9.47.

As for `COc1ccccc1Oc1ccc2c(NCCCNCc3ccco3)ccnc2c1`, the results for the half-maximal effective concentration (EC50) in data set [1], in data set [6] and in data set [7] were 87 nM, 1 nM and 6500 nM, respectively. The compound also had a solubility at 18 h in data set [2] of 14.5 µM (≈ 5.85 µg/mL). Also, the Papp at 0.5 h in [3] was found to be 317 ×10⁻⁶ cm/s. In addition, the entries for the “Ratio EC50” value in data set [4], in [5] and in data set [8] were 75, 5014 and 66.9, respectively. Besides, the pKa in data set [9] was 9.28.

Turning to `COc1cccc(CNCCCNc2ccnc3cc(Oc4cccc(N(C)C)c4)ccc23)c1O`, the half-maximal effective concentration (EC50) in [1] is 2040 nM; in data set [6], 10 nM; in data set [7] it was 7300 nM. Besides, in [2], the solubility at 18 h was 14.5 µM (≈ 6.85 µg/mL). For the same compound, the Papp at 0.5 h in data set [3] stood at 317 ×10⁻⁶ cm/s. Further, the “Ratio EC50” value worked out at 4 in data set [4], 765 in data set [5] and 215.1 in data set [8]. Also, the pKa in data set [9] is 9.28.

In the case of `COc1cccc(CNCCCNc2ccnc3cc(-c4ccc(C(C)(C)C)cc4)ccc23)c1O`, the EC50 is 418 nM in data set [1], 251 nM in data set [6] and 690 nM in data set [7]. The solubility at 18 h in data set [2] is 32 µM (≈ 15 µg/mL). In data set [3], the Papp at 0.5 h turned out to be 237 ×10⁻⁶ cm/s. In addition, the “Ratio EC50” value in [4] is recorded as 1.7; in [5], 2.8; in data set [8], 1.7. The compound also registered a pKa in data set [9] of 9.47.

In the case of `c1cc(NCCCNCc2ccc3c(c2)OCO3)c2ccc(C3CCCCC3)cc2n1`, the EC50 came to 4710 nM in data set [1], 128 nM in [6] and 3020 nM in data set [7]. In data set [2], this compound returned a solubility at 18 h of 4.2 µM (≈ 1.75 µg/mL). For the same compound, in data set [3], the Papp at 0.5 h was found to be 23 ×10⁻⁶ cm/s. Besides, the “Ratio EC50” value in data set [4] amounted to 0.6; in data set [5], 23.6; in data set [8], 36.7. For the same compound, the pKa in [9] turned out to be 9.47.

For the compound `Fc1ccc(Cc2ccc3c(NCCCNCc4ccco4)ccnc3c2)cc1`, the EC50 was 1660 nM in [1], 57 nM in [6] and 5600 nM in data set [7]. In data set [2], this compound showed a solubility at 18 h of 4.2 µM (≈ 1.64 µg/mL). In data set [3], the Papp at 0.5 h was found to be 23 ×10⁻⁶ cm/s. For the same compound, the “Ratio EC50” value in data set [4] worked out at 3.4; in data set [5] it was 97.5; in data set [8], 28.9. The same compound had a pKa in data set [9] of 9.47.

As to `COc1ccccc1Oc1ccc2c(NCCCNCc3ccc4c(c3)OCO4)ccnc2c1`, the EC50 in [1] was found to be 517 nM; in data set [6], 14 nM; in [7] it was 5900 nM. This compound also displayed a solubility at 18 h in data set [2] of 14.5 µM (≈ 6.63 µg/mL). Also, the Papp at 0.5 h in data set [3] worked out at 317 ×10⁻⁶ cm/s. Further, the “Ratio EC50” value is reported as 11 in data set [4], 427 in data set [5] and 37.7 in data set [8]. The pKa in [9] is 9.28.

As to `COc1ccc(F)cc1CNCCCNc1ccnc2cc(-c3cc(C(F)(F)F)cc(C(F)(F)F)c3)ccc12`, the EC50 in data set [1] was 812 nM; in [6] it was 92 nM; in data set [7], 870 nM. For the same compound, the solubility at 18 h in data set [2] was 32 µM (≈ 17.6 µg/mL). Further, the Papp at 0.5 h in [3] was found to be 237 ×10⁻⁶ cm/s. The “Ratio EC50” value in data set [4] is on record as 1.1; in data set [5], 9.4; in data set [8] it was 8.8. This compound returned a pKa in [9] of 9.47.

With `CN(C)c1cccc(Oc2ccc3c(NCCCNCc4ccco4)ccnc3c2)c1`, the EC50 in [1] amounted to 155 nM; in data set [6] it was 27 nM; in [7], 16000 nM. This compound returned a solubility at 18 h in data set [2] of 14.5 µM (≈ 6.04 µg/mL). The Papp at 0.5 h in [3] is 317 ×10⁻⁶ cm/s. Besides, the “Ratio EC50” value came to 103 in data set [4], 588 in data set [5] and 5.7 in data set [8]. For the same compound, in data set [9], the pKa is 9.28.

As for `Fc1ccc(Cc2ccc3c(NCCCNCc4ccc5c(c4)OCO5)ccnc3c2)c(Cl)c1`, the figures for the EC50 in [1], in data set [6] and in data set [7] were 953 nM, 27 nM and 16000 nM, respectively. The compound also displayed a solubility at 18 h in data set [2] of 4.2 µM (≈ 2.01 µg/mL). In addition, the Papp at 0.5 h in data set [3] was 23 ×10⁻⁶ cm/s. For the same compound, the “Ratio EC50” value amounted to 16.8 in [4], 603.8 in data set [5] and 35.9 in data set [8]. The pKa in [9] is 9.47.

`COc1ccc(Oc2ccc3c(NCCCNCc4cccc(OC)c4O)ccnc3c2)cc1`: the EC50 in [1] came out at 375 nM; in [6], 4 nM; in data set [7] it was 5500 nM. For the same compound, the concentration in solution in data set [2] (solubility at 18 h) was 14.5 µM (≈ 6.66 µg/mL). For the same compound, the Papp at 0.5 h in data set [3] came to 317 ×10⁻⁶ cm/s. The “Ratio EC50” value in data set [4] is 15; in data set [5], 1347; in data set [8], 91.5. In [9], this compound displayed a pKa of 9.28.

Take `COc1cccc(CNCCCNc2ccnc3cc(Cc4ccc(F)cc4)ccc23)c1O`: the EC50 amounted to 7150 nM in [1], 15 nM in data set [6] and 4780 nM in data set [7]. The compound also had a solubility at 18 h in data set [2] of 4.2 µM (≈ 1.87 µg/mL). For the same compound, the Papp at 0.5 h in [3] was 23 ×10⁻⁶ cm/s. In addition, the “Ratio EC50” value is listed as 0.7 in data set [4], 316.6 in data set [5] and 473.5 in data set [8]. The same compound showed a pKa in data set [9] of 9.47.
